Results gathered from unrelated publications.
pIC50: −log10 of the molar value.
Cell line: CCRF-CEM
Effect on: cell growth or viability

COc1ccc2[nH]cc(CCNc3nccc(Nc4cccc5c4ccn5C)n3)c2c1
pIC50 (fluorescence; 72 h): 8.00

O=C(c1ccccc1)c1cc2c(-c3ccccc3)c(O)ccc2o1
pIC50 (72 h): 4.47

COc1ccc2c(N)c(C(=O)c3cc(OC)c(OC)c(OC)c3)sc2c1
pIC50 (48 h): 8.11

COc1cc(C(=O)c2cc3c(-c4ccccc4)c(OC)ccc3o2)cc(OC)c1OC
pIC50 (72 h): < 4.30

CC(C(=O)NC1CCCCC1)c1cccc(C(OC(=O)NC2CCCCC2)c2ccccc2)c1 (centres unmarked)
pIC50 (72 h): 4.82

N#Cc1ccc(NC(=S)NN)cc1
IC50 (72 h): 21 µg/mL

CC(C(=O)NCCc1ccccc1)c1cccc(C(OC(=O)NCCc2ccccc2)c2ccccc2)c1 (centres unmarked)
pIC50 (72 h): 4.85

COc1ccc2c(N)c(C(=O)c3cc(OC)c(OC)c(OC)c3)[nH]c2c1
pIC50 (72 h): 6.49

CSc1ccc(NC(=S)NN)cc1
IC50 (72 h): 20 µg/mL

CC(C(=O)NC1CCCC1)c1cccc(C(OC(=O)NC2CCCC2)c2ccccc2)c1 (centres unmarked)
pIC50 (72 h): 4.92

N#Cc1ccc(NC(=S)NN=Cc2ccc(F)cc2)cc1
IC50 (72 h): 38 µg/mL

COc1ccc2c(N)c(C(=O)c3cc(OC)c(OC)c(OC)c3)n(C)c2c1
pIC50 (72 h): 7.15

N#Cc1ccc(NC(=S)NN=Cc2ccc([N+](=O)[O-])cc2)cc1
IC50 (72 h): > 200 µg/mL

CC(C(=O)NOCc1ccccc1)c1cccc(C(OC(=O)NOCc2ccccc2)c2ccccc2)c1 (centres unmarked)
pIC50 (72 h): 4.85
